Screens as filed in PubChem BioAssay.
NF-kB neuron act: raises NF-kB expression in human neuronal cells; NF-kB reporter expression; hits give high values; fold change at 12.5 µM; 1.6% of 190,000 active; in the data active = fold change above about 3.3
APP 5'UTR act: APP 5'UTR luciferase reporter activation. 1% of 190,000 active. SH-SY5Y APP 5'UTR luciferase reporter, luminescence; zero percent = DMSO vehicle wells. activation, % at 2 µM;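 active = activation above a set limit, based on mean plus 3 SD of controls, cut at about 140% in these data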
MDM2 E3 inh: blocks human Mdm2 ubiquitin ligase activity; signal enhancement, % at 5 µM; AID 1230; 0.11% of 210,000 active; Q00987; cell-based MDM2 ubiquitination luciferase reporter, 2 h; 0 = plate control, 100 = twice control, blank-subtracted;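 active = signal enhancement of 30% or more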;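 also: luminescence tracks abundance of the self-degrading MDM2-luciferase fusion protein; higher signal means inhibition of MDM2 E3 ligase activity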
Target sequence (Q00987 whole entry, looked up, the tested form may be a part): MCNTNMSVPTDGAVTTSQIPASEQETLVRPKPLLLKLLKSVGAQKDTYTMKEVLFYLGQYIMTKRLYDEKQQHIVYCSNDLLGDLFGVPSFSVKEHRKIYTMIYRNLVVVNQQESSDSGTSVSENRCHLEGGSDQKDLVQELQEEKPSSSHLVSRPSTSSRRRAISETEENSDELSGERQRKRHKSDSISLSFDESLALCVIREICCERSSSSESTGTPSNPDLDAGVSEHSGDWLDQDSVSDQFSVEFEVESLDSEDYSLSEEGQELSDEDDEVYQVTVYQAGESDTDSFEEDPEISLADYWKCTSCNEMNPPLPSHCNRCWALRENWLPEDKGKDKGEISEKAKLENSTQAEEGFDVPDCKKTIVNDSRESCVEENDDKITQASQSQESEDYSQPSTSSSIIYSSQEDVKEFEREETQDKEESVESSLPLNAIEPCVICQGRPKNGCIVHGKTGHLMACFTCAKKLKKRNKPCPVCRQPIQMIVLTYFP
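System: stable MDM2–luciferase fusion reporter cells / Input: 2000 cells seeded into each well / Schedule: 4 h settle plus 2 h compound, 37 °C / Compound: single-point 5 µM / Buffer or medium: cells held in DMEM / Benchmarks: control and blank well means / Evaluation: percent signal gain over controls, blank-subtracted / Measured by: luciferase luminescence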
PERK inh: inhibitors of human PERK kinase; CHO PERK-DD fusion, SEAP luminescence translation reporter; inhibition, % at 5.6 µM; 0.17% of 220,000 active;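 active = inhibition above the mean inhibition of all tested compounds plus 3 SD, set separately per screening campaign, cut at about 2.9% in these data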;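 also: PERK kinase domain activated by AP20187 dimerizer at 100 nM; 0% = DMSO with dimerizer and 100% = rapamycin at 8.4 µM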
STAT1 act: STAT1 signaling activation. NIH 3T3 STAT1-luciferase reporter, IFN-gamma, luminescence; 100% = IFN-gamma alone, no compound. activation (% of control), % at 5.5 µM. 2.6% of 200,000 active;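 active = activation above the screen-wide mean activation plus 3 SD, cut at about 130% in these data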;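 also: raw ratio to IFN-gamma control signal so 100% means no change and 0% no light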
AHR act: activates the human aryl hydrocarbon receptor; 2.5% of 320,000 active; P35869; AHR-responsive luciferase reporter cells, luminescence; activation, % at 5 µM; AID 2796; in the data active = activation above about 47%;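 also: 0% = vehicle wells and 100% = reference agonist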
* hit, by the source's call; nt = not tested or not shown. Shown are actives, neighbours in structure and some others; about 4.5% of the full set was active somewhere.

SMILES	NF-kB neuron act	APP 5'UTR act	MDM2 E3 inh	PERK inh	STAT1 act	AHR act
Cc1nn(CC(=O)Nc2ccc(Cl)c(S(=O)(=O)N(C)C)c2)c(C)c1[N+](=O)[O-]	0.98	13.0	-16.6	-0.8	90.5	3.0
CN(CCN1CCOCC1)Cc1nc(-c2ccc(Cl)cc2)no1	nt	nt	-12.0	-0.1	nt	3.0
CCOC(=O)Cc1c(C)nc2cc(-c3ccc(Cl)cc3)[nH]n2c1=O	1.36	-3.2	-9.1	1.3	103.0	58.5*
CC(NC=C1C(=O)OC(C)(C)OC1=O)C(=O)O (stereo not drawn)	1.26	6.2	-13.7	3.3*	98.8	-1.5
Cc1nc(-c2ccccc2)sc1C1(C)CC(c2ccc(OC(F)(F)F)cc2)=NO1 (stereo not drawn)	nt	nt	11.4	nt	nt	4.7
Nc1cccc2c1C(=O)N(C(=O)/C=C/c1cccc(Br)c1)C2=O	nt	nt	35.3*	1.5	nt	nt
C=CCOc1ccc(C(=O)Nc2ncn[nH]2)cc1	nt	nt	nt	nt	nt	65.8*
CCC(=O)Nc1nc2ccc(S(C)(=O)=O)cc2s1	1.57	-9.9	-21.4	-0.3	131.3*	8.5
Cc1ccc(C(=O)Nc2cnc3ccccn3c2=O)cc1	2.61	38.9	-14.4	0.1	131.8*	21.1
O=C(Nc1cc(Cl)c(Cl)cc1Cl)c1cccnc1	nt	nt	nt	nt	nt	40.4
Clc1ccccc1OCc1nnc(-c2ccccc2)o1	3.42*	57.9	-3.4	0.1	151.2*	9.7
COc1ccc2nc(NC(=O)CSC3=NCCS3)sc2c1	2.27	27.1	-12.6	0.2	116.8	1.9
CCOC(=O)CSc1ccc(C(=O)Nc2ccc(Cl)cc2)cn1	1.21	10.2	-8.9	-0.3	103.1	57.6*
O=C(CSc1cn(Cc2ccccc2)c2ccccc12)Nc1nccs1	2.67	67.7	-10.0	0.4	146.1*	20.0
CN(CCC1CCOCC1)C(=O)CC1C(=O)NCCN1Cc1ccccc1F (stereo not drawn)	nt	nt	nt	nt	nt	0.3
C=CCNC(=O)C1(c2ccccc2)CC1(Cl)Cl (stereo not drawn)	1.05	11.7	-1.3	1.3	99.2	2.4
CC(C)(C)c1ccc(OCCC(=O)NCC(c2cccs2)N2CCOCC2)cc1 (stereo not drawn)	nt	nt	nt	nt	nt	-0.8
O=C(O)c1ccc(N=Nc2c(O)[nH]c3ccc(Br)cc23)cc1	nt	nt	nt	nt	nt	13.8
Clc1ccc(-c2cc(COc3ccccc3)on2)cc1	1.91	41.5	-11.9	0.5	132.5*	-9.8
COc1cccc(C(=O)Nc2ccccc2NC(=O)c2cccc(OC)c2)c1	nt	nt	nt	nt	nt	7.0
NC(=S)N/N=C\c1c(OCc2ccccc2Cl)ccc2ccccc12	1.19	-6.3	-2.5	0.5	127.6	70.2*
Cc1ccc[n+](CC(=O)c2ccc(NC(=O)c3ccccc3)cc2)c1C	nt	nt	nt	nt	nt	-1.5
Clc1nc(-c2ccccc2)cc(-c2ccc(Br)cc2)n1	nt	-6.0	nt	0.7	87.9	68.5*
CCc1nc2cc3sc(CC)nc3cc2s1	2.39	121.5	-28.4	1.9	147.8*	8.0
C[C@H](OC(=O)NCc1ccc(C(F)(F)F)cc1)[C@@H]1O[C@@]2(C)CCC[C@@H]1O2	nt	nt	nt	nt	nt	10.3
SMILES	NF-kB neuron act	APP 5'UTR act	MDM2 E3 inh	PERK inh	STAT1 act	AHR act
COCCNc1oc(-c2ccc(Cl)cc2)nc1C#N	2.36	49.7	-12.8	-0.5	129.2*	nt
CC(/C=C/c1ccccc1)=N/NC(=O)CNC(=O)c1ccccc1F	1.68	10.0	8.5	0.2	104.2	45.6
O=C(Nc1nnc(C2CCCO2)s1)c1cccs1 (stereo not drawn)	1.59	10.4	-15.6	0.8	105.2	47.6*
Nc1cccc2c1C(=O)N(C(=O)/C=C/c1cccc(F)c1)C2=O	1.28	-22.7	7.5	0.2	78.9	4.3
O=c1cc(-c2ccccc2)nc2cc(-c3ccc(F)cc3)[nH]n12	nt	nt	nt	nt	nt	51.6*
CN(C)S(=O)(=O)c1cccc(NC(=O)Cc2ccc(-c3ccccc3)cc2)c1	nt	nt	nt	nt	nt	-7.4
COc1c2ccc(OCC/C(C)=C/C(=O)C=C(C)C)cc2nc2occc12	nt	nt	nt	nt	nt	75.5*
O=C(OCC(=O)c1ccc[nH]1)c1ccccc1	1.66	1.8	-6.8	2.0	137.9*	2.7
CC(=Nc1cccc(C)c1)c1sc2ccccc2c1O	6.01*	137.3*	-3.9	-0.6	169.8*	44.9
CN(C)S(=O)(=O)Oc1ccsc1C(=O)Nc1ccc(C(F)(F)F)cc1	0.95	4.6	-16.3	0.2	80.8	55.3*
COC(=O)C1CCN(Cc2cn(-c3ccccc3)nc2-c2ccc3c(c2)OCO3)CC1	1.18	-1.0	-5.8	-1.9	104.4	10.1
COc1cccc(/C=N/Nc2snc(SC)c2C#N)c1	2.31	30.1	-2.7	0.0	93.0	48.7*
Cc1ccc(S(=O)(=O)/N=C2/C=C(Sc3ncn[nH]3)C(=O)c3ccccc32)cc1	0.83	-64.2	4.7	0.6	86.6	57.0*
CC(Oc1ccccc1)C(=O)Nc1ccc(NC(=O)c2ccccc2)cc1 (stereo not drawn)	nt	nt	nt	nt	nt	1.9
C/C(=C\c1ccccc1)C(=O)NCCCn1ccnc1	1.06	19.1	-7.2	1.3	99.8	17.6
CCOC(=O)Cc1csc(N/N=C\c2ccccc2OC)n1	nt	nt	nt	nt	nt	51.1*
O=C(O)CC(C(=O)O)c1ccc(OCCCCOc2ccc(C(CC(=O)O)C(=O)O)cc2)cc1 (stereo not drawn)	nt	nt	nt	nt	nt	-1.8
COc1cccc(CN(C)CC(=O)Nc2ccccc2N2CCOCC2)c1OC	1.24	11.8	-4.2	-1.4	90.7	-0.3
NNC(=O)c1cc2c(s1)-c1cc(Cl)ccc1SC2	nt	nt	-7.5	-1.0	nt	64.3*
COc1cc(NC(=O)c2cc(-c3ccccc3Cl)on2)cc(OC)c1OC	nt	nt	nt	nt	nt	-4.0
Oc1ccc(N=Nc2c(O)ccc3ccccc23)cc1	1.58	21.9	1.1	-1.1	93.2	79.3*
O=C(Nc1nc2c(F)cc(F)cc2s1)C1CC1	nt	nt	nt	nt	nt	55.2*
Cc1cc(/C=C\c2ccccc2)nc2ccccc12	1.27	130.1	-95.1	0.1	143.0*	61.5*
COc1ccccc1C(=O)Nc1ccccc1SC(=O)c1ccccc1OC	nt	nt	nt	nt	nt	53.0*
COc1ccc(Oc2ccc(/C=C/C(=O)c3ccc(O)cc3)cc2[N+](=O)[O-])cc1	4.96*	-25.5	-9.9	-0.4	100.7	-1.3
COc1ccc(Nc2nc(N)nc(CSCCO)n2)cc1	1.73	-6.8	1.4	0.1	114.6	27.8
Cc1ccnc(NS(=O)(=O)c2ccc(NC(=O)c3ccccc3F)cc2)n1	nt	nt	nt	nt	nt	58.1*
COc1ccc(-c2cc(C(=O)Nc3c(C)n(C)n(-c4ccccc4)c3=O)c3ccccc3n2)cc1	nt	nt	nt	nt	nt	4.5
O=C(COc1ccccc1/C=C1\SC(=O)NC1=O)Nc1ccccc1	0.99	20.3	-13.7	-0.3	106.1	56.9*
CC(C)=CC(=O)OCc1cc([N+](=O)[O-])cc2c1OCOC2	0.91	43.2	0.7	0.8	138.0*	1.5
